# Columns and labels:
# Format in all cases: functional, cell-based
# [1] = Cytotoxicity against HCT cells by MTT assay; conditions: Homo sapiens
# Outline: (§1)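 5-day MTT test on human tumor cells (KB epidermoid, HCT-8 ileocecal carcinoma, A2780 epithelial); cell-generated MTT-formazan solubilized in dimethyl sulfoxide and read as a measure of cell growth.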
# KB = test: Cytotoxicity against human KB cells by MTT assay; outline: as §1
# A2780 = test: Cytotoxicity against human A2780 cells by MTT assay; outline: as §1
structure (smiles),measurement,setting,value
CCCCCCCCCC[C@@H](O)[C@H]1CC[C@H]([C@H](O)CCCCCC(O)CCCCCCCCCCC2=C[C@H](C)OC2=O)O1 (some centres not stated) [CALAMISTRIN C],IC50,[1],0.00473 µg/mL
same,IC50,KB,0.0605 µg/mL
same,IC50,A2780,0.00315 µg/mL
CCCCCCCCCC[C@H](O)[C@H]1CC[C@H]([C@H](O)CCCCCC(O)CCCCCCCCCCC2=C[C@H](C)OC2=O)O1 (some centres not stated) [CALAMISTRIN D],IC50,[1],0.0732 µg/mL
same,IC50,KB,0.0273 µg/mL
same,IC50,A2780,0.431 µg/mL
CCCCCCCC[C@H](O)[C@H]1CC[C@H]([C@H]2CC[C@H]([C@H](O)CCCCCCCCCCCC(O)CCC3=C[C@H](C)OC3=O)O2)O1 (some centres not stated) [CALAMISTRIN F],IC50,[1],0.00227 µg/mL
same,IC50,KB,0.051 µg/mL
same,IC50,A2780,0.0366 µg/mL
CCCCCCCC[C@@H](O)[C@H]1CC[C@H]([C@H]2CC[C@H]([C@H](O)CCCCCCCCCCC[C@@H](O)CCC3=C[C@H](C)OC3=O)O2)O1 [CALAMISTRIN G],IC50,[1],0.00331 µg/mL
same,IC50,KB,0.02 µg/mL
same,IC50,A2780,0.00197 µg/mL

# Reference: ChEMBL document CHEMBL1155577, “New annonaceous acetogenins from the roots of Uvaria calamistrata” (J Nat Prod, 2000)
